Data published in ChEMBL document CHEMBL4339209, “Chemical modifications of imidazole-containing alkoxyamines increase C-ON bond homolysis rate: Effects on their cytotoxic properties in glioblastoma cells” (Bioorg Med Chem, 2019).
Calls of active or inactive are those of the source. No cut-off for these calls is given here.

What was measured:
[1] = Dissociation constant, pKa of the compound in 1:1 v/v D2O/CD3OD by 1H-NMR spectrometric method; assay type: physicochemical
Procedure, shortened: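 Samples in D2O/CD3OD (1:1 v/v) were adjusted with DCl/NaOD to a series of pH* values, read on a meter calibrated with non-deuterated standards, and 1H-NMR was recorded at 400 MHz. Imidazole proton chemical shifts were plotted against pH* and fitted sigmoidally. The pKa* was converted by pH = 0.929 pH* + 0.42.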

[2] = Half life in H2O/MeOH buffered with Na2CO3/NaHCO3 at pH 10.3 in presence of alkyl radical scavenger TEMPOR by 31P[1H]-NMR analysis; assay type: physicochemical; conditions: buffer, pH 10.3
[3] = Half life in H2O/MeOH buffered with HCl/KCl at pH 2.2 in presence of alkyl radical scavenger TEMPOR by 31P[1H]-NMR analysis; assay type: physicochemical; conditions: buffer
[4] = Half life in H2O/MeOH buffered with HEPES/NaCl at pH 7.4 in presence of alkyl radical scavenger TEMPOR by 31P[1H]-NMR analysis; assay type: physicochemical; conditions: buffer
[5] = n-octanol/phosphate buffered saline partition coefficient, log D of the compound at pH 7.4 by shake-flask method; assay type: physicochemical; conditions: octanol/water
Procedure, shortened: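 Shake-flask partition between pre-saturated n-octanol and PBS at pH 7.4. The aqueous phase was quantified by RP-HPLC on a 4.6 × 50 mm column, eluting with CH3CN/H2O (each with 0.1% TFA) from 10:90 to 100:0 over 10 min.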

[6] = Stability in H2O/MeOH buffered with Na2CO3/NaHCO3 at pH 10.3 assessed as temperature; assay type: physicochemical; conditions: buffer
[7] = system: U-251; assay: Cytotoxicity against human U251MG cells assessed as reduction in cell survival measured after 72 hrs by MTT assay; assay type: functional, cell-based; conditions: for IC50: U-251, 72 h
Procedure, shortened: (§1)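 MTT viability on 2D cultures, U87-MG in DMEM and U251-MG in EMEM with […], both with 10% FBS and Pen Strep. 5000 cells seeded, then 72 h exposure to 500, 250, 100, 50, 25, 10 and 5 μM (DMSO at most […]). MTT 0.5 mg/mL for 1 h, formazan in DMSO read at 550 nm. Survival as % of control. IC50 determined graphically. At least triplicate.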

[8] = Stability in H2O/MeOH buffered with HEPES/NaCl at pH 7.4 assessed as temperature; assay type: physicochemical; conditions: buffer
[9] = Drug homolysis in H2O/MeOH buffered with Na2CO3/NaHCO3 at pH 10.3 assessed as activation energy in presence of alkyl radical scavenger TEMPOR by 31P[1H]-NMR analysis
[10] = Drug homolysis in H2O/MeOH buffered with HCl/KCl at pH 2.2 assessed as activation energy in presence of alkyl radical scavenger TEMPOR by 31P[1H]-NMR analysis
[11] = Drug homolysis in H2O/MeOH buffered with Na2CO3/NaHCO3 at pH 10.3 assessed as rate constant by measuring nitroxide level in presence of alkyl radical scavenger TEMPOR by 31P[1H]-NMR analysis
[12] = Drug homolysis in H2O/MeOH buffered with HEPES/NaCl at pH 7.4 assessed as rate constant by measuring nitroxide level in presence of alkyl radical scavenger TEMPOR by 31P[1H]-NMR analysis
[13] = Drug homolysis in H2O/MeOH buffered with HCl/KCl at pH 2.2 assessed as rate constant by measuring nitroxide level in presence of alkyl radical scavenger TEMPOR by 31P[1H]-NMR analysis
[14] = Drug homolysis in H2O/MeOH buffered with HEPES/NaCl at pH 7.4 assessed as activation energy in presence of alkyl radical scavenger TEMPOR by 31P[1H]-NMR analysis
[15] = system: U-87 MG; assay: Cytotoxicity against human U87MG cells assessed as reduction in cell survival measured after 72 hrs by MTT assay; assay type: functional, cell-based; conditions: U-87MG ATCC; procedure, shortened: as §1
[16] = system: U-251; assay: Cytotoxicity against human U251MG cells assessed as reduction in cell survival at IC50 measured after 72 hrs in presence of alkyl radical scavenger troxerutin by MTT assay; assay type: functional, cell-based
Procedure, shortened: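 U251-MG cells in EMEM (10% FBS, Pen Strep, […]) were exposed for 72 h to alkoxyamine together with an equal concentration of the alkyl radical scavenger troxerutin. Survival was read by MTT (0.5 mg/mL, 1 h, OD 550 nm) as % of control, and compared with alkoxyamine alone. At least triplicate.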

CCOP(=O)(OCC)C(N(OC(C)c1nccn1C)C(C)(C)C)C(C)(C)C (stereo in doubt; form 2) [listing 1 of 2 here]
pKa [1]: 6.5
t1/2 [2]: 39 h
t1/2 [3]: 1.98 h
t1/2 [4]: 10 h
logD [5]: 3.7

CCOP(=O)(OCC)C(N(OC(C)c1c[nH]cn1)C(C)(C)C)C(C)(C)C (stereo in doubt; form 2) [listing 1 of 2 here]
pKa [1]: 6.13
t1/2 [2]: 456 h
t1/2 [3]: 190 h
T [6]: 70 °C
t1/2 [4]: 312 h
logD [5]: 4
IC50 [7]: 20 µM

CCOP(=O)(OCC)C(N(OC(C)n1ccnc1)C(C)(C)C)C(C)(C)C (stereo in doubt; form 2)
pKa [1]: 5.81

CCOP(=O)(OCC)C(N(OC(C)n1cc[n+](C)c1)C(C)(C)C)C(C)(C)C (stereo in doubt; form 2) [listing 1 of 2 here]
logD [5]: 0.3

CCOP(=O)(OCC)C(N(OC(C)c1cn(C)c[n+]1C)C(C)(C)C)C(C)(C)C (stereo in doubt; form 2) [listing 1 of 2 here]
T [8]: 80 °C
t1/2 [4]: 29 h
logD [5]: 0.4

CCOP(=O)(OCC)C(N(OC(C)c1n(C)cc[n+]1C)C(C)(C)C)C(C)(C)C (stereo in doubt; form 2) [listing 1 of 2 here]
T [8]: 60 °C
t1/2 [4]: 3.4 h
logD [5]: 0.5

CCOP(=O)(OCC)C(N(OC(C)c1c[nH]cn1)C(C)(C)C)C(C)(C)C (stereo in doubt; form 2) [listing 2 of 2 here]
Ea [9]: 29.5 kcal/mol
Ea [10]: 29 kcal/mol
Kdiss [11]: 4.07 ×10⁻⁵ /s
Kdiss [12]: 1.95 ×10⁻⁴ /s
Kdiss [13]: 2.8 ×10⁻⁴ /s
Ea [14]: 29.2 kcal/mol
Activity [15]: Dose-dependent effect
Activity [7]: Dose-dependent effect

CCOP(=O)(OCC)C(N(OC(C)c1cn(C)c[n+]1C)C(C)(C)C)C(C)(C)C (stereo in doubt; form 2) [listing 2 of 2 here]
Kdiss [12]: 1.61 ×10⁻³ /s
Ea [14]: 27.7 kcal/mol
Activity [15]: Dose-dependent effect
Activity [7]: Dose-dependent effect

CCOP(=O)(OCC)C(N(OC(C)c1cn(C)cn1)C(C)(C)C)C(C)(C)C (stereo in doubt; form 2)
Ea [9]: 30.3 kcal/mol
Ea [10]: 28.8 kcal/mol
Kdiss [11]: 4.57 ×10⁻⁵ /s
Kdiss [12]: 1.24 ×10⁻⁴ /s
Kdiss [13]: 3.55 ×10⁻⁴ /s
Ea [14]: 29.5 kcal/mol
Activity [15]: Dose-dependent effect
Activity [7]: Dose-dependent effect

CCOP(=O)(OCC)C(N(OC(C)c1n(C)cc[n+]1C)C(C)(C)C)C(C)(C)C (stereo in doubt; form 2) [listing 2 of 2 here]
Kdiss [12]: 1.1 ×10⁻³ /s
Ea [14]: 26.4 kcal/mol
Activity [15]: Dose-dependent effect
Activity [7]: Dose-dependent effect

CCOP(=O)(OCC)C(N(OC(C)c1ncc[nH]1)C(C)(C)C)C(C)(C)C (stereo in doubt; form 2)
Ea [9]: 29.1 kcal/mol
Ea [10]: 26.6 kcal/mol
Kdiss [11]: 2.47 ×10⁻⁴ /s
Kdiss [12]: 2.61 ×10⁻⁴ /s
Kdiss [13]: 9.16 ×10⁻⁴ /s
Ea [14]: 28.2 kcal/mol
Activity [15]: Dose-dependent effect
Activity [7]: Dose-dependent effect

CCOP(=O)(OCC)C(N(OC(C)c1nccn1C)C(C)(C)C)C(C)(C)C (stereo in doubt; form 2) [listing 2 of 2 here]
Ea [9]: 27.9 kcal/mol
Ea [10]: 26.1 kcal/mol
Kdiss [11]: 1.23 ×10⁻³ /s
Kdiss [12]: 1.28 ×10⁻³ /s
Kdiss [13]: 1.8 ×10⁻³ /s
Ea [14]: 27.1 kcal/mol
Activity [15]: Dose-dependent effect
Activity [7]: Dose-dependent effect

CCOP(=O)(OCC)C(N(OC(C)n1cc[n+](C)c1)C(C)(C)C)C(C)(C)C (stereo in doubt; form 2) [listing 2 of 2 here]
Kdiss [12]: 2.84 ×10⁻⁵ /s
Ea [14]: 32.3 kcal/mol
Activity [15]: Dose-dependent effect
Activity [7]: Dose-dependent effect
Activity [16]: Active

Cn1nnc2c(C(N)=O)ncn2c1=O [TEMOZOLOMIDE]
IC50 [7]: 455 µM
